In general, IC50 refers to the concentration that gives 50% inhibition.

SMILES strings stand for the structures.

Nine molecules from ChEMBL document CHEMBL1759959, “Synthesis and antitumor activity of 10-arylcamptothecin derivatives” (Bioorg Med Chem Lett, 2011) can be followed below.

The subject of one data set is A549. The data set can be described thus: Cell cycle arrest in human A549 cells assessed as accumulation at S phase at 12.5 uM after 24 hrs by flow cytometry (reference value: 27.52%). It counts as functional.
Details: not given
(In general: In flow cytometry, cells or beads pass a laser one at a time.)
With `CC[C@@]1(O)C(=O)OCc2c1cc1n(c2=O)Cc2cc3cc(-c4ccncc4)ccc3nc2-1`, the Activity is given as 18.18%.
As for `CC[C@@]1(O)C(=O)OCc2c1cc1n(c2=O)Cc2cc3cc(-c4ccncc4)ccc3nc2-1.Cl`, the Activity was 15.74%.

The test system of the next data set is A549. The data set can be described thus: Cell cycle arrest in human A549 cells assessed as accumulation at G2/M phase at 12.5 uM after 24 hrs by flow cytometry (reference value: 10.34%). It counts as functional.
Details: not given
As for `CC[C@@]1(O)C(=O)OCc2c1cc1n(c2=O)Cc2cc3cc(-c4ccncc4)ccc3nc2-1`, the Activity was 22.22%.
Turning to `CC[C@@]1(O)C(=O)OCc2c1cc1n(c2=O)Cc2cc3cc(-c4ccncc4)ccc3nc2-1.Cl`, the Activity was 28.07%.

The subject of a further data set is A549. The data set can be described thus: Cell cycle arrest in human A549 cells assessed as accumulation at G0/G1 phase at 50 uM after 24 hrs by flow cytometry (reference value: 62.14%). Type of data set: functional.
Details: not given
As to `CC[C@@]1(O)C(=O)OCc2c1cc1n(c2=O)Cc2cc3cc(-c4ccncc4)ccc3nc2-1`, the Activity amounted to 22.33%.
For `CC[C@@]1(O)C(=O)OCc2c1cc1n(c2=O)Cc2cc3cc(-c4ccncc4)ccc3nc2-1.Cl`, the Activity is given as 19.91%.

Another data set concerns A549. The data set can be described thus: Cell cycle arrest in human A549 cells assessed as accumulation at S phase at 50 uM after 24 hrs by flow cytometry (reference value: 27.52%). Type of data set: functional.
Details: not given
In the case of `CC[C@@]1(O)C(=O)OCc2c1cc1n(c2=O)Cc2cc3cc(-c4ccncc4)ccc3nc2-1`, the Activity came to 14.24%.
Same read-out and setting: the result for `CC[C@@]1(O)C(=O)OCc2c1cc1n(c2=O)Cc2cc3cc(-c4ccncc4)ccc3nc2-1.Cl` reads 0%.

For a further data set, the system named is A549. The data set can be described thus: Cell cycle arrest in human A549 cells assessed as accumulation at G2/M phase at 50 uM after 24 hrs by flow cytometry (reference value: 10.34%). It counts as functional.
Details: not given
In the case of `CC[C@@]1(O)C(=O)OCc2c1cc1n(c2=O)Cc2cc3cc(-c4ccncc4)ccc3nc2-1`, the Activity was 63.43%.
On the same count and under the same terms, the result for `CC[C@@]1(O)C(=O)OCc2c1cc1n(c2=O)Cc2cc3cc(-c4ccncc4)ccc3nc2-1.Cl` reads 80.09%.

Another data set relates to HL-60. The data set can be described thus: Cytotoxicity against human HL60 cells after 3 days. It counts as functional, cell-based. The conditions noted are these: Homo sapiens, HL-60, 72 h. Put shortly: (§1)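 HL60 (leukaemia), A549 (lung) and BEL-7402 (liver) human tumour cells exposed to compounds for 3 days; viability read by MTT assay and SRB assay; IC50 (half-maximal inhibitory concentration) reported.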
The molecule `CC[C@@]1(O)C(=O)OCc2c1cc1n(c2=O)Cc2cc3cc(-c4ccc(C(=O)O)cc4)ccc3nc2-1` showed an IC50 of 1.45 µM.
The same measure, in the same setting: as for `CC[C@@]1(O)C(=O)OCc2c1cc1n(c2=O)Cc2cc3cc(-c4cccnc4)ccc3nc2-1`, the figure is 0.032 µM; as for `CC[C@@]1(O)C(=O)OCc2c1cc1n(c2=O)Cc2cc3cc(-c4cccs4)ccc3nc2-1`, 0.048 µM; as for `CC[C@@]1(O)C(=O)OCc2c1cc1n(c2=O)Cc2cc3cc(-c4ccc(OC)cc4)ccc3nc2-1`, 0.78 µM.
Consider `CC[C@@]1(O)C(=O)OCc2c1cc1n(c2=O)Cc2cc3cc(-c4cccc(C(=O)OC)c4)ccc3nc2-1`, for which half-maximal inhibition (IC50) required 0.049 µM. Against the preceding molecule, the IC50 is about 16-fold lower.
The same measure, in the same setting: the result for `CC[C@@]1(O)C(=O)OCc2c1cc1n(c2=O)Cc2cc3cc(-c4ccc(O)cc4)ccc3nc2-1` reads 0.02 µM.
On the same count and under the same terms, as for `CC[C@@]1(O)C(=O)OCc2c1cc1n(c2=O)Cc2cc3cc(-c4ccsc4)ccc3nc2-1`, the figure is 0.037 µM.

The data set is the same for the next values; noted with them: hl-60.
In the case of `CC[C@@]1(O)C(=O)OCc2c1cc1n(c2=O)Cc2cc3cc(-c4ccncc4)ccc3nc2-1`, half-maximal inhibition (IC50) was put at 0.009 µM.
Still for that read-out and setting: the result for `CC[C@@]1(O)C(=O)OCc2c1cc1n(c2=O)Cc2cc3cc(-c4ccncc4)ccc3nc2-1.Cl` reads 0.021 µM.

The test system of another data set is A549. The data set can be described thus: Cytotoxicity against human A549 cells after 3 days. It counts as functional, cell-based. The conditions noted are these: Homo sapiens, A549, 72 h. The method in brief: as §1
`CC[C@@]1(O)C(=O)OCc2c1cc1n(c2=O)Cc2cc3cc(-c4ccc(C(=O)O)cc4)ccc3nc2-1`: inhibition was half-maximal at 11.6 µM (IC50).
Still for that read-out and setting: as for `CC[C@@]1(O)C(=O)OCc2c1cc1n(c2=O)Cc2cc3cc(-c4cccnc4)ccc3nc2-1`, the figure is 0.068 µM; as for `CC[C@@]1(O)C(=O)OCc2c1cc1n(c2=O)Cc2cc3cc(-c4ccncc4)ccc3nc2-1`, 0.067 µM; as for `CC[C@@]1(O)C(=O)OCc2c1cc1n(c2=O)Cc2cc3cc(-c4cccs4)ccc3nc2-1`, 0.01 µM.
`CC[C@@]1(O)C(=O)OCc2c1cc1n(c2=O)Cc2cc3cc(-c4ccc(OC)cc4)ccc3nc2-1` came in with an IC50 of 0.5 µM. This IC50 is about 50-fold higher than that of the molecule before.
Turning to `CC[C@@]1(O)C(=O)OCc2c1cc1n(c2=O)Cc2cc3cc(-c4cccc(C(=O)OC)c4)ccc3nc2-1`, the IC50 came to 0.023 µM. Against the preceding molecule, the IC50 is about 22-fold lower.
The molecule `CC[C@@]1(O)C(=O)OCc2c1cc1n(c2=O)Cc2cc3cc(-c4ccc(O)cc4)ccc3nc2-1` had an IC50 of 0.14 µM. Against the preceding molecule, the IC50 is about 6.1-fold higher.
The same measure, in the same setting: the result for `CC[C@@]1(O)C(=O)OCc2c1cc1n(c2=O)Cc2cc3cc(-c4ccsc4)ccc3nc2-1` reads 0.012 µM.

Still in this data set, the particulars now being: a549.
Take `CC[C@@]1(O)C(=O)OCc2c1cc1n(c2=O)Cc2cc3cc(-c4ccncc4)ccc3nc2-1.Cl`: the IC50 was determined as 0.062 µM.

Another data set concerns Bel-7402. The data set can be described thus: Cytotoxicity against human Bel7402 cells after 3 days. The note with it: Homo sapiens, Bel-7402, 72 h. Type of data set: functional, cell-based. Put shortly:
as §1
In turn, `CC[C@@]1(O)C(=O)OCc2c1cc1n(c2=O)Cc2cc3cc(-c4ccc(C(=O)O)cc4)ccc3nc2-1` displayed an IC50 of 13.8 µM.
For `CC[C@@]1(O)C(=O)OCc2c1cc1n(c2=O)Cc2cc3cc(-c4cccnc4)ccc3nc2-1`, the concentration for half-maximal inhibition (IC50) is 0.38 µM.
Same read-out and setting: as for `CC[C@@]1(O)C(=O)OCc2c1cc1n(c2=O)Cc2cc3cc(-c4ccncc4)ccc3nc2-1`, the figure is 0.42 µM.
On to `CC[C@@]1(O)C(=O)OCc2c1cc1n(c2=O)Cc2cc3cc(-c4cccs4)ccc3nc2-1`, for which inhibition was half-maximal at 0.08 µM (IC50).
Same read-out and setting: as for `CC[C@@]1(O)C(=O)OCc2c1cc1n(c2=O)Cc2cc3cc(-c4ccc(OC)cc4)ccc3nc2-1`, the figure is 5.89 µM.
Still for that read-out and setting: as for `CC[C@@]1(O)C(=O)OCc2c1cc1n(c2=O)Cc2cc3cc(-c4cccc(C(=O)OC)c4)ccc3nc2-1`, the figure is 5.12 µM; as for `CC[C@@]1(O)C(=O)OCc2c1cc1n(c2=O)Cc2cc3cc(-c4ccc(O)cc4)ccc3nc2-1`, 1.05 µM.
On the same count and under the same terms, as for `CC[C@@]1(O)C(=O)OCc2c1cc1n(c2=O)Cc2cc3cc(-c4ccsc4)ccc3nc2-1`, the figure is 0.23 µM.

Still in this data set, the particulars now being: bel-7402.
Take `CC[C@@]1(O)C(=O)OCc2c1cc1n(c2=O)Cc2cc3cc(-c4ccncc4)ccc3nc2-1.Cl`: the IC50 came out at 0.46 µM. This lies in the sub-micromolar range.

Tested on in a further data set: not listed separately
The data set can be described thus: Chemical stability of the compound in phosphate saline buffer at pH 7.4 at 50 umol/L by HPLC analysis. It counts as physicochemical. The note with it: pH 7.4, 50 µM. Put shortly:
(§2)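 Lactone stability followed by HPLC with fluorescence detection; drug at 50 μmol/L incubated at pH 7.4, 37 °C in PBS, PBS with human serum albumin, or human blood; each point mean of three determinations, uncertainty 10% or less.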
With `CC[C@@]1(O)C(=O)OCc2c1cc1n(c2=O)Cc2cc3cc(-c4ccncc4)ccc3nc2-1`, the Stability result is “Stable”.

Tested on in another data set: not listed separately
The data set can be described thus: Chemical stability of the compound in phosphate saline buffer at pH 7.4 at 50 umol/L by HPLC analysis in presence of HAS. Type of data set: physicochemical. The conditions noted are these: pH 7.4, 50 µM. Put shortly: as §2
Regarding `CC[C@@]1(O)C(=O)OCc2c1cc1n(c2=O)Cc2cc3cc(-c4ccncc4)ccc3nc2-1`, the Stability entry is recorded as “Stable”.

Tested on in the next data set: not listed separately
The data set can be described thus: Chemical stability of the compound in phosphate saline buffer at pH 7.4 at 50 umol/L by HPLC analysis in presence of human blood. It counts as physicochemical. The note with it: pH 7.4, 50 µM. Put shortly:
as §2
Consider `CC[C@@]1(O)C(=O)OCc2c1cc1n(c2=O)Cc2cc3cc(-c4ccncc4)ccc3nc2-1`, for which the Stability entry is recorded as “Stable”.

The subject of the next data set is A549. The data set can be described thus: Cell cycle arrest in human A549 cells assessed as accumulation at G0/G1 phase at 12.5 uM after 24 hrs by flow cytometry (reference value: 62.14%). It counts as functional.
Details: not given
`CC[C@@]1(O)C(=O)OCc2c1cc1n(c2=O)Cc2cc3cc(-c4ccncc4)ccc3nc2-1`: the Activity was found to be 59.61%.
Take `CC[C@@]1(O)C(=O)OCc2c1cc1n(c2=O)Cc2cc3cc(-c4ccncc4)ccc3nc2-1.Cl`: the Activity came to 56.19%.

The test system of another data set is A549. The data set can be described thus: Cell cycle arrest in human A549 cells assessed as accumulation at S phase at 25 nM after 24 hrs by flow cytometry (reference value: 27.52%).
Details: not given
Turning to `CC[C@@]1(O)C(=O)OCc2c1cc1n(c2=O)Cc2cc3cc(-c4ccncc4)ccc3nc2-1`, the Activity stood at 16.74%.
Consider `CC[C@@]1(O)C(=O)OCc2c1cc1n(c2=O)Cc2cc3cc(-c4ccncc4)ccc3nc2-1.Cl`, for which the Activity worked out at 22%.

The test system of the next data set is A549. The data set can be described thus: Cell cycle arrest in human A549 cells assessed as accumulation at G2/M phase at 25 nM after 24 hrs by flow cytometry (reference value: 10.34%).
Details: not given
On to `CC[C@@]1(O)C(=O)OCc2c1cc1n(c2=O)Cc2cc3cc(-c4ccncc4)ccc3nc2-1`, for which the Activity is on record as 38.41%.
As to `CC[C@@]1(O)C(=O)OCc2c1cc1n(c2=O)Cc2cc3cc(-c4ccncc4)ccc3nc2-1.Cl`, the Activity was 46.71%.

The next data set concerns A549. The data set can be described thus: Cell cycle arrest in human A549 cells assessed as accumulation at G0/G1 phase at 25 nM after 24 hrs by flow cytometry (reference value: 62.14%).
Details: not given
For the molecule `CC[C@@]1(O)C(=O)OCc2c1cc1n(c2=O)Cc2cc3cc(-c4ccncc4)ccc3nc2-1`, the Activity amounted to 44.85%.
The same measure, in the same setting: as for `CC[C@@]1(O)C(=O)OCc2c1cc1n(c2=O)Cc2cc3cc(-c4ccncc4)ccc3nc2-1.Cl`, the figure is 31.29%.
